Experimental data as given in ChEMBL document CHEMBL1121744, “Synthesis and antihypertensive activity of a series of 8-substituted 1-oxa-3,8-diazaspiro[4.5]decan-2-ones” (J Med Chem, 1981).
Where “and” joins values, the source holds several entries; their conditions need not be identical. Equal values may be shown once.

Experiments:
Rattus norvegicus [1] = experiment: Percentage fall in systolic blood pressure in spontaneously hypertensive rats after 2 hr following 50 mg/kg p.o.; assay type: functional, Artery; details: route oral
Method in brief: (§1)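 Male Okamoto-Aoki SHR, trained, in groups of four matched for mean systolic pressure; one group per run received water vehicle. Oral dosing in water (0.1 mL per 10 g) on two consecutive mornings. After the day-2 dose, rats were restrained at 30.0 ± 1.0 °C. Systolic pressure was read by tail cuff (inflated to 300 mmHg, first pulse) at 1–4 h. % fall is versus the untreated control group, by 1-tail t test (p ≤ 0.05).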

Rattus norvegicus [2] = experiment: Percentage fall in systolic blood pressure in spontaneously hypertensive rats after 3 h following 50 mg/kg p.o.; assay type: functional, Artery; details: route oral; method in brief: as §1
Rattus norvegicus [3] = experiment: Antihypertensive activity as percentage fall in systolic blood pressure in spontaneously hypertensive rats after a period of 1 hr for a dose of 50 mg/kg; assay type: functional, Artery; method in brief: as §1
Rattus norvegicus [4] = experiment: Antihypertensive activity as percentage fall in systolic blood pressure in spontaneously hypertensive rats after a period of 4 hr for a dose of 50 mg/kg; assay type: functional, organism-based; parameters: dose 50 mg/kg; details: Artery; method in brief: as §1
Rattus norvegicus [5] = experiment: Antihypertensive activity as percentage fall in systolic blood pressure in spontaneously hypertensive rats after a period of 3 h for a dose of 50 mg/kg; assay type: functional, organism-based; parameters: dose 50 mg/kg; details: Artery; method in brief: as §1
Rattus norvegicus [6] = experiment: Antihypertensive activity as percentage fall in systolic blood pressure in spontaneously hypertensive rats after a period of 2 hr for a dose of 50 mg/kg; assay type: functional, organism-based; parameters: dose 50 mg/kg; details: Artery; method in brief: as §1
Rattus norvegicus [7] = experiment: Antihypertensive activity as percentage fall in systolic blood pressure in spontaneously hypertensive rats after a period of 1 hr for a dose of 50 mg/kg po; assay type: functional, organism-based; parameters: dose 50 mg/kg; details: Artery; method in brief: as §1
[8] = Distribution coefficient between 1-Octanol and phosphate buffer at pH7.4; assay type: physicochemical; details: 1-octanol/phosphate buffer, pH 7.4
Method in brief: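 Octanol/buffer distribution measured at pH 7.4 in phosphate with sodium chloride. Either HPLC (0.004 M) or shake flask.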

Structure (SMILES)	Decrease in blood pressure (Rattus norvegicus [1]; 50 mg/kg)	Decrease in blood pressure (Rattus norvegicus [2]) [%]	Decrease in blood pressure (Rattus norvegicus [3]) [%]	Decrease in blood pressure (Rattus norvegicus [4])	Decrease in blood pressure (Rattus norvegicus [5])	Decrease in blood pressure (Rattus norvegicus [6])	Decrease in blood pressure (Rattus norvegicus [7])	Decrease in blood pressure (Rattus norvegicus [1]) [%]	logD [8]
COc1ccccc1OC[C@@H](O)CN1CCC2(CC1)CN(C)C(=O)O2	16% and 13%	10	25	–	–	–	–	–	–
CCCCN1CC2(CCN(CC(O)COc3ccccc3OC)CC2)OC1=O (stereo unspecified)	–	–	–	Not significant	Not significant	Not significant	Not significant	–	–
CCC1CN(CCc2c[nH]c3ccccc23)CCC12CNC(=O)O2 (stereo unspecified)	–	–	16	Not significant	Not significant	–	–	19	2.01
CCCCN1CC2(CCN(CC(O)C3COc4ccccc4O3)CC2)OC1=O (stereo unspecified)	–	–	–	Not significant	Not significant	Not significant	Not significant	–	–
CCC1N(C)C(=O)OC12CCN(CCc1c[nH]c3ccccc13)CC2 (stereo unspecified)	–	–	–	Not significant	Not significant	Not significant	Not significant	–	2.14
CCN1CC2(CCN(CC(O)COc3ccccc3OC)CC2)OC1=O (stereo unspecified)	–	–	11	Not significant	Not significant	Not significant	–	–	–
COc1ccccc1OCC(O)CN1CCC2(CC1)CNC(=O)O2 (stereo unspecified)	–	–	–	Not significant	Not significant	Not significant	Not significant	–	0.69
CC1NC(=O)OC12CCN(CCc1c[nH]c3ccccc13)CC2 (stereo unspecified)	–	–	18	Not significant	Not significant	Not significant	–	–	1.43
O=C1NC(c2ccccc2)C2(CCN(CC(O)C3COc4ccccc4O3)CC2)O1 (stereo unspecified)	–	–	–	Not significant	Not significant	Not significant	Not significant	–	2.41
CCCC1CN(CCc2c[nH]c3ccccc23)CCC12CNC(=O)O2 (stereo unspecified)	–	–	21	Not significant	Not significant	Not significant	–	–	2.42
O=C1OC2(CCN(CC(O)C3COc4ccccc4O3)CC2)CN1CCc1ccccc1 (stereo unspecified)	–	–	14	Not significant	Not significant	Not significant	–	–	2.79
CCCCN1CC2(CCN(CCc3c[nH]c4ccccc34)CC2)OC1=O	–	–	–	Not significant	Not significant	Not significant	Not significant	–	–
CCC1NC(=O)OC12CC[N+](C)(CCc1c[nH]c3ccccc13)CC2.[I-] (stereo unspecified)	–	–	20	Not significant	Not significant	Not significant	–	–	–
O=C1NC(Cc2ccccc2)C2(CCN(CC(O)C3COc4ccccc4O3)CC2)O1 (stereo unspecified)	–	–	–	Not significant	Not significant	Not significant	Not significant	–	2.41
CC(C)C1NC(=O)OC12CCN(CCc1c[nH]c3ccccc13)CC2 (stereo unspecified)	–	–	26	Not significant	Not significant	–	–	17	–
COc1ccccc1OCC(O)CN1CCC2(CC1)CN(CCc1ccccc1)C(=O)O2 (stereo unspecified)	–	–	–	Not significant	Not significant	Not significant	Not significant	–	–
CCCN1CC2(CCN(CC(O)C3COc4ccccc4O3)CC2)OC1=O (stereo unspecified)	–	–	–	Not significant	Not significant	Not significant	Not significant	–	–
COc1ccccc1OCC(O)CN1CCC2(CC1)CN(C(C)C)C(=O)O2 (stereo unspecified)	–	–	–	Not significant	Not significant	Not significant	Not significant	–	–
O=C1NC(c2ccccc2)C2(CCN(CCc3c[nH]c4ccccc34)CC2)O1 (stereo unspecified)	–	–	–	Not significant	Not significant	Not significant	Not significant	–	2.61
O=C1OC2(CCN(CC(O)C3COc4ccccc4O3)CC2)CN1Cc1ccccc1 (stereo unspecified)	–	–	–	Not significant	Not significant	Not significant	Not significant	–	–
CC(C)CC1NC(=O)OC12CCN(CCc1c[nH]c3ccccc13)CC2 (stereo unspecified)	–	22	27	Not significant	–	–	–	–	–
O=C1OC2(CCN(CCc3c[nH]c4ccccc34)CC2)CN1Cc1ccccc1	–	–	–	Not significant	Not significant	Not significant	Not significant	–	2.91
O=C1OC2(CCN(CC(O)C3COc4ccccc4O3)CC2)CN1c1ccccc1 (stereo unspecified)	–	–	16	Not significant	Not significant	Not significant	–	–	–
CCCN1CC2(CCN(CCc3c[nH]c4ccccc34)CC2)OC1=O	–	–	14	Not significant	Not significant	Not significant	–	–	2.36
O=C1OC2(CCN(CCc3c[nH]c4ccccc34)CC2)CN1CCc1ccccc1	–	–	–	Not significant	Not significant	Not significant	Not significant	–	2.95
CCCN1CC2(CCN(CC(O)COc3ccccc3OC)CC2)OC1=O (stereo unspecified)	–	–	–	Not significant	Not significant	Not significant	Not significant	–	–
COc1ccccc1OC[C@H](O)CN1CCC2(CC1)CN(C)C(=O)O2	–	–	10	Not significant	Not significant	–	–	5	–
COCCN1CC2(CCN(CCc3c[nH]c4ccccc34)CC2)OC1=O	–	–	21	Not significant	Not significant	Not significant	–	–	–
CCCCC1NC(=O)OC12CCN(CCc1c[nH]c3ccccc13)CC2 (stereo unspecified)	–	15	24	Not significant	–	–	–	14	–
CCCC1NC(=O)OC12CCN(CCc1c[nH]c3ccccc13)CC2 (stereo unspecified)	–	16	36	Not significant	–	–	–	12	2.31
